In data set [1] the test system is HepG2. Kind of data set: Cytotoxicity against human HepG2 cells assessed as reduction in cell viability […] by Alamar blue assay. Format: toxicity, cell-based.
Data set [2] has as its system Enterococcus faecalis. Kind of data set: Antibiofilm activity against Enterococcus faecalis OG1RF ATCC 47077 biofilms assessed as biofilm eradication incubated for 24 hrs followed by incubation for 24 hrs in fresh medium by Calgary biofilm device assay. In kind it is functional. In outline:
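Calgary biofilm device. Biofilms grown 24 h at 37 °C in BHI from mid-log culture diluted 1000-fold. Pegs washed and then challenged 24 h with twofold serial dilutions. Pegs moved to fresh BHI for 24 h recovery. MBEC = lowest concentration leaving no turbidity; at least three independent experiments.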

Data set [3] in a line: Dissociation constant, pKa of the compound at 125 uM by UV-vis spectrophotometric analysis. In kind it is physicochemical. The settings on record: 125 µM. In outline:
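Compound at 125 μM final in phosphate buffers (KH₂PO₄/Na₂HPO₄) in 1:1 water/methanol, pH 4.07–9.66; ammonium hydroxide added for pH above 9.80. UV-vis scans 200–800 nm to find λmax of phenol and phenolate forms. Absorbance at each λmax plotted against pH.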

Data set [4] has as its system J774. Kind of data set: Cytotoxicity against mouse J774 cells assessed as reduction in cell viability […] by Alamar blue assay. In kind it is toxicity, cell-based. For orientation: Alamar Blue is a resazurin reagent that responds to reducing activity.
The subject of data set [5] is Staphylococcus aureus. Kind of data set: Antibiofilm activity against methicillin-resistant Staphylococcus aureus BAA-44 biofilms assessed as biofilm eradication incubated for 24 hrs followed by incubation for 24 hrs in fresh medium by Calgary biofilm device assay. In kind it is functional. In outline:
(§1)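 Calgary biofilm device. Mid-log culture diluted 1000-fold in TSB with 0.5% glucose; biofilms grown on pegs 24 h at 37 °C. Pegs washed and challenged with twofold compound dilutions for 24 h at 37 °C, then moved to fresh medium for 24 h. MBEC is the lowest concentration leaving wells non-turbid. At least three independent experiments.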

Data set [6] concerns Staphylococcus aureus. Kind of data set: Antibacterial activity against methicillin-resistant Staphylococcus aureus clinical isolate 1 assessed as bacterial growth inhibition. Format: functional.
Data set [7] concerns Staphylococcus aureus. Kind of data set: Induction of iron starvation in methicillin-resistant Staphylococcus aureus BAA-1707 biofilms assessed as upregulation of MW0695 gene expression at 1 uM incubated for 4 hrs by RT-qPCR analysis. Format: functional. In outline: (§2)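 MRSA BAA-1707 grown in TSB with 0.5% glucose to OD600 ~0.8–1.0, then biofilms formed 20 h at 37 °C statically in gelatin-coated 24-well plates. Biofilms treated 4 h at 37 °C with compound (1 μM or 1/10 MBEC) or DMSO vehicle. RNA extracted; only RIN ≥7 samples used. One-step SYBR RT-qPCR; ΔCT normalised to ptaA. Three independent experiments.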
In general terms: In qPCR the cycle at which signal appears reflects the starting amount.

Data set [8] deals with Erythrocyte. Kind of data set: Hemolytic activity against human RBC at 200 uM measured after 1 hr. In kind it is toxicity, cell-based. In outline: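 2% hRBCs exposed to compound at 200 μM final, added from DMSO stock, for 1 h at 37 °C. Supernatant OD read at 405 nm. Hemolysis normalized between DMSO (0%) and Triton X (100%); three independent experiments.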
The subject of data set [9] is Staphylococcus epidermidis. Kind of data set: Antibacterial activity against methicillin-resistant Staphylococcus epidermidis ATCC 35984 assessed as bacterial growth inhibition incubated for 16 hrs by broth microdilution susceptibility test. In kind it is functional. In outline: (§3)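 CLSI broth microdilution with 11 twofold dilutions (0.05–50 μM). About 10^5 cells per well from a log-phase culture. DMSO vehicle up to 0.5% v/v. At least three independent experiments.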

For data set [10], the system named is Staphylococcus aureus. Kind of data set: Induction of iron starvation in methicillin-resistant Staphylococcus aureus BAA-1707 biofilms assessed as upregulation of sfaA gene expression at 1/10XMBEC incubated for 4 hrs by RT-qPCR analysis. Format: functional. In outline: as §2
The test system of data set [11] is Staphylococcus aureus. Kind of data set: Antibiofilm activity against methicillin-resistant Staphylococcus aureus BAA-1707 biofilms assessed as biofilm eradication incubated for 24 hrs followed by incubation for 24 hrs in fresh medium by Calgary biofilm device assay. Format: functional. The procedure, abridged:
as §1

For data set [12], the system named is Staphylococcus aureus. Kind of data set: Antibacterial activity against methicillin-resistant Staphylococcus aureus 138 assessed as bacterial growth inhibition. Format: functional.
Data set [13] concerns Staphylococcus aureus. Kind of data set: Induction of iron starvation in methicillin-resistant Staphylococcus aureus BAA-1707 biofilms assessed as upregulation of MW0695 gene expression at 1/10XMBEC incubated for 4 hrs by RT-qPCR analysis. Format: functional. The procedure, abridged:
as §2

Data set [14] relates to Enterococcus faecalis. Kind of data set: Bactericidal activity against […] Enterococcus faecalis OG1RF ATCC 47077 planktonic cells assessed as planktonic eradication incubated for 24 hrs followed by incubation for overnight in fresh medium by Calgary biofilm device assay. Format: functional. The procedure, abridged: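 Calgary biofilm device in BHI. Biofilms grown 24 h at 37 °C and challenged 24 h with twofold compound dilutions. Challenge medium subcultured 1:10 into fresh BHI overnight at 37 °C. MBC is the concentration with no turbidity. At least three independent experiments.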

For data set [15], the system named is Mycobacterium tuberculosis. Kind of data set: Antibacterial activity against Mycobacterium tuberculosis CDC1551 assessed as bacterial growth inhibition incubated for 5 days by luminescence based analysis. Format: functional. The settings on record: CDC1551, 120 h, time 5 day. In outline:
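Bioluminescent Mtb-lux CDC1551 reporter grown in Middlebrook 7H9 with 0.05% Tween 80, 10% OADC and kanamycin to OD600 0.4–0.8, then diluted to OD600 0.02. Added to twofold drug dilutions (0.003–200 μM). Incubated 5 days at 37 °C, 5% CO2. Luminescence read against 1% DMSO and 10 μM rifampicin controls to give % growth inhibition. MIC taken from a modified Gompertz fit.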

In data set [16] the test system is Staphylococcus aureus. Kind of data set: Antibacterial activity against methicillin-resistant Staphylococcus aureus 156 assessed as bacterial growth inhibition. Format: functional.
Data set [17] relates to Staphylococcus aureus. Kind of data set: Antibacterial activity against methicillin-resistant Staphylococcus aureus 147 assessed as bacterial growth inhibition. Format: functional.
Data set [18] relates to Enterococcus faecium. Kind of data set: Antibiofilm activity against methicillin-resistant vancomycin-resistant Enterococcus faecium ATCC 700221 biofilms assessed as biofilm eradication incubated for 24 hrs followed by incubation for 24 hrs in fresh medium by Calgary biofilm device assay. Format: functional. In outline: as §1
For data set [19], the system named is Staphylococcus aureus. Kind of data set: Antibacterial activity against methicillin-resistant Staphylococcus aureus clinical isolate 2 assessed as bacterial growth inhibition. Format: functional.
Data set [20] relates to Staphylococcus aureus. Kind of data set: Induction of iron starvation in methicillin-resistant Staphylococcus aureus BAA-1707 biofilms assessed as upregulation of sbnC gene expression at 1 uM incubated for 4 hrs by RT-qPCR analysis. Format: functional. The procedure, abridged: as §2
Data set [21] concerns Staphylococcus epidermidis. Kind of data set: Antibiofilm activity against methicillin-resistant Staphylococcus epidermidis ATCC 35984 biofilms assessed as biofilm eradication incubated for 24 hrs followed by incubation for 24 hrs in fresh medium by Calgary biofilm device assay. In kind it is functional. The procedure, abridged: as §1
For data set [22], the system named is Enterococcus faecium. Kind of data set: Bactericidal activity against methicillin-resistant vancomycin-resistant Enterococcus faecium ATCC 700221 planktonic cells assessed as planktonic eradication incubated for 24 hrs followed by incubation for overnight in fresh medium by Calgary biofilm device assay. In kind it is functional. The procedure, abridged:
(§4)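 Calgary biofilm device. Biofilms grown 24 h at 37 °C in TSB with 0.5% glucose, then challenged 24 h with twofold compound dilutions. 20 μL of challenge medium transferred into fresh TSB with 0.5% glucose and incubated overnight at 37 °C. MBC is the concentration with no visible turbidity. At least three independent experiments.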

Data set [23] has as its system Staphylococcus epidermidis. Kind of data set: Bactericidal activity against methicillin-resistant Staphylococcus epidermidis ATCC 35984 planktonic cells assessed as planktonic eradication incubated for 24 hrs followed by incubation for overnight in fresh medium by Calgary biofilm device assay. In kind it is functional. In outline: as §4
Data set [24] has as its system Enterococcus faecalis. Kind of data set: Antibacterial activity against Enterococcus faecalis OG1RF ATCC 47077 assessed as bacterial growth inhibition incubated for 16 hrs by broth microdilution susceptibility test. Format: functional. A general note: Dilution methods test growth across graded concentrations, often in twofold steps.
Data set [25] deals with Staphylococcus aureus. Kind of data set: Bactericidal activity against methicillin-resistant Staphylococcus aureus BAA-44 planktonic cells assessed as planktonic eradication incubated for 24 hrs followed by incubation for overnight in fresh medium by Calgary biofilm device assay. Format: functional. In outline: as §4
Data set [26] deals with Staphylococcus aureus. Kind of data set: Antibacterial activity against methicillin-resistant Staphylococcus aureus 129 assessed as bacterial growth inhibition. Format: functional.
Data set [27] concerns Staphylococcus aureus. Kind of data set: Induction of iron starvation in methicillin-resistant Staphylococcus aureus BAA-1707 biofilms assessed as upregulation of isdB gene expression at 1/10XMBEC incubated for 4 hrs by RT-qPCR analysis. In kind it is functional. The procedure, abridged:
as §2

Data set [28] relates to Staphylococcus aureus. Kind of data set: Induction of iron starvation in methicillin-resistant Staphylococcus aureus BAA-1707 biofilms assessed as upregulation of sbnC gene expression at 1/10XMBEC incubated for 4 hrs by RT-qPCR analysis. In kind it is functional. In outline: as §2
For data set [29], the system named is Staphylococcus aureus. Kind of data set: Induction of iron starvation in methicillin-resistant Staphylococcus aureus BAA-1707 biofilms assessed as upregulation of sfaA gene expression at 1 uM incubated for 4 hrs by RT-qPCR analysis. In kind it is functional. The procedure, abridged: as §2
The subject of data set [30] is Staphylococcus aureus. Kind of data set: Induction of iron starvation in methicillin-resistant Staphylococcus aureus BAA-1707 biofilms assessed as upregulation of isdB gene expression at 1 uM incubated for 4 hrs by RT-qPCR analysis. In kind it is functional. The procedure, abridged: as §2
In data set [31] the test system is HeLa. Kind of data set: Cytotoxicity against human HeLa cells assessed as reduction in cell viability incubated for 24 hrs by LDH release assay. Format: toxicity, cell-based. In outline:
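HeLa cells in DMEM with 10% FBS, treated at 70–80% confluence with 25, 50 and 100 μM for 24 h. LDH in supernatant measured by 30 min reaction at room temperature, then stop solution and absorbance at 490 nm. Controls: 2% Triton X-100 (maximum), medium only, DMSO vehicle. Three independent experiments.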

Data set [32] deals with Enterococcus faecium. Kind of data set: Antibacterial activity against vancomycin-resistant Enterococcus faecium ATCC 700221 assessed as bacterial growth inhibition incubated for 16 hrs by broth microdilution susceptibility test. In kind it is functional. In outline: (§5)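 CLSI broth microdilution with 11 twofold dilutions (0.05–50 μM). Medium was LB for the staphylococci and BHI for VRE 700221. About 10^5 cells per well from a log-phase culture. […] DMSO vehicle up to 0.5% v/v. At least three independent experiments.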

Data set [33] has as its system Staphylococcus aureus. Kind of data set: Antibacterial activity against methicillin-resistant Staphylococcus aureus BAA-44 assessed as bacterial growth inhibition incubated for 16 hrs by broth microdilution susceptibility test. In kind it is functional. The procedure, abridged: as §5
For data set [34], the system named is Staphylococcus aureus. Kind of data set: Antibacterial activity against methicillin-resistant Staphylococcus aureus BAA-1707 assessed as bacterial growth inhibition incubated for 16 hrs by broth microdilution susceptibility test. Format: functional. In outline: as §3
For data set [35], the system named is Staphylococcus epidermidis. Kind of data set: Antibacterial activity against Staphylococcus epidermidis ATCC 12228 assessed as bacterial growth inhibition by broth microdilution method. Format: functional.

2 compounds from ChEMBL document CHEMBL5154634, “A Modular Synthetic Route Involving N-Aryl-2-nitrosoaniline Intermediates Leads to a New Series of 3-Substituted Halogenated Phenazine Antibacterial Agents” (J Med Chem, 2021) can be followed below.

Converted amounts (≈) assume the structure as drawn. The source made the active and inactive calls. The calls are words filed in the database; no cut-off is given here.

For `Oc1c(Br)cc(Br)c2nc3ccccc3nc12`, the IC50 in data set [1], in data set [4] and in data set [31] was greater than 100 µM throughout. Also, the MBEC is greater than 200 µM in [2]; 75 µM in data set [5]; 100 µM in [11]; 12.5 µM in data set [18]; 50 µM in data set [21]. In addition, the pKa – broadly, the negative logarithm of the acid dissociation constant – in data set [3] was found to be 7.12. Besides, the minimum inhibitory concentration (MIC) (in general, the lowest concentration found to suppress growth) in data set [6] was determined as 1.25 µM (≈ 0.443 µg/mL); in data set [9] it was 2.35 µM (≈ 0.832 µg/mL); in [12], 1.25 µM (≈ 0.443 µg/mL); in data set [15] it was 13.7 µM (≈ 4.85 µg/mL); in [16], 1.25 µM (≈ 0.443 µg/mL); in data set [17], 1.25 µM (≈ 0.443 µg/mL). Besides, the results for the minimum inhibitory concentration (MIC) in data set [19], in data set [24] and in [26] were 1.25 µM (≈ 0.443 µg/mL), 12.5 µM (≈ 4.43 µg/mL) and 1.25 µM (≈ 0.443 µg/mL), respectively. Moreover, the result in data set [7], in data set [10], in data set [13], in [20], in [27] and in data set [28] was Active. The outcome in [29] and in data set [30] was Active. Besides, the Activity result in [8] is given as “<= 1%”. For the same compound, the MBC in data set [14] stood at 25 µM (≈ 8.85 µg/mL); in data set [22], 18.8 µM (≈ 6.66 µg/mL); in data set [23], 25 µM (≈ 8.85 µg/mL); in [25], 37.5 µM (≈ 13.3 µg/mL).
As for `Oc1c(Br)ccc2nc3ccccc3nc12`, the minimal inhibitory concentration (MIC) stood at 6.25 µM (≈ 1.72 µg/mL) in [32]; 3.13 µM (≈ 0.861 µg/mL) in data set [9]; 3.13 µM (≈ 0.861 µg/mL) in [33]; 3.13 µM (≈ 0.861 µg/mL) in data set [34]; 6.25 µM (≈ 1.72 µg/mL) in data set [35]; 18.8 µM (≈ 5.17 µg/mL) in [24].
